Calls of active or inactive are those of the source. The calls are words filed in the database; no cut-off is given here.
What was measured:
MDA-MB-231 [1] = experiment: Antiproliferative activity against human MDA-MB-231 cells after 24 hrs by MTT assay; format: functional, cell-based
[2] = biological target: T1, Glutaminase kidney isoform, mitochondrial (Homo sapiens, UniProt O94925); experiment: Inhibition of human GLS1
T1 sequence (O94925 whole entry): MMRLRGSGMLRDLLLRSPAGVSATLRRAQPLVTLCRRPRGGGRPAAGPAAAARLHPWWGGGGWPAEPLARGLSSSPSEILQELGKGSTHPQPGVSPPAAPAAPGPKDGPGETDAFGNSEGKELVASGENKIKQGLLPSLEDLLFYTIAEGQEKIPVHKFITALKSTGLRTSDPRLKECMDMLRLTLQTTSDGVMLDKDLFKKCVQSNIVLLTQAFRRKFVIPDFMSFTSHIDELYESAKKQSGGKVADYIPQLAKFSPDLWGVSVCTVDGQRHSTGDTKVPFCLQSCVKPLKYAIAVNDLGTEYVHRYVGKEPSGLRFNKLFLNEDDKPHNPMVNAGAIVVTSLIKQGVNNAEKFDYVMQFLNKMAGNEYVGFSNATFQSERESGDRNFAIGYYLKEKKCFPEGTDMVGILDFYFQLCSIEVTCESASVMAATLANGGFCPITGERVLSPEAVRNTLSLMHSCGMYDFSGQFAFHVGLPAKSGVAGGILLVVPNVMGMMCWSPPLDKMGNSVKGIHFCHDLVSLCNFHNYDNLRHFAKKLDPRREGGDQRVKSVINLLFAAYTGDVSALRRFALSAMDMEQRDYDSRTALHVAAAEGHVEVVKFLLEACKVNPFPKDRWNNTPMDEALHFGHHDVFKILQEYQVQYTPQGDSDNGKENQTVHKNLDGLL
Outline: (§1)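 Human GLS1 hydrolase activity measured with a commercial GLS1 inhibitor screening kit, following the manufacturer's protocol. Single-point screening was run at 10 μM.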

[3] = biological target: T2, Glutaminase kidney isoform, mitochondrial (Homo sapiens) (UniProt O94925); experiment: Inhibition of human GLS1 at 10 uM relative to control; outline: as §1
T2 sequence (whole entry): T1 sequence (O94925 whole entry)

MDA-MB-231 [4] = experiment: Inhibition of colony formation in human MDA-MB-231 cells at 160 to 640 nM treated for 24 hrs and incubated for 2 weeks by crystal violet staining based assay; format: functional, cell-based; settings: dose 160-640 nM
Outline: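 MDA-MB-231 cells seeded at 1000 per well and left 24 h. Treated with DMSO vehicle or compound for 24 h, then grown two weeks with medium changed twice weekly. Colonies fixed in 4% paraformaldehyde and stained with 0.05% crystal violet. Result expressed as % of vehicle. n = 4.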

MDA-MB-231 [5] = experiment: Induction of apoptosis in human MDA-MB-231 cells assessed as viable cells at 160 nM incubated for 12 hrs by annexin V-FITC/PI based flow cytometric analysis (reference value: 98.1%); format: functional; settings: read-out: Activity
Outline: (§2)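 Cells exposed to compound or 0.1% DMSO for 12 h at 37°C, then resuspended in PBS at 1×10^5 cells/mL. Stained with annexin V-FITC and PI for 20 min at room temperature in the dark, then analysed by flow cytometry. Quadrant percentages reported: lower right early apoptotic, upper right late apoptotic. n = 4, mean ± SD.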

MDA-MB-231 [6] = experiment: Induction of apoptosis in human MDA-MB-231 cells assessed as early apoptotic cells at 160 nM incubated for 12 hrs by annexin V-FITC/PI based flow cytometric analysis (reference value: 1.2%); format: functional; outline: as §2
MDA-MB-231 [7] = experiment: Induction of apoptosis in human MDA-MB-231 cells assessed as late apoptotic cells at 160 nM incubated for 12 hrs by annexin V-FITC/PI based flow cytometric analysis (reference value: 0.7%); format: functional; outline: as §2
MDA-MB-231 [8] = experiment: Induction of apoptosis in human MDA-MB-231 cells assessed as viable cells at 320 nM incubated for 12 hrs by annexin V-FITC/PI based flow cytometric analysis (reference value: 98.1%); format: functional; settings: read-out: Activity; outline: as §2
MDA-MB-231 [9] = experiment: Induction of apoptosis in human MDA-MB-231 cells assessed as early apoptotic cells at 320 nM incubated for 12 hrs by annexin V-FITC/PI based flow cytometric analysis (reference value: 1.2%); format: functional; outline: as §2
MDA-MB-231 [10] = experiment: Induction of apoptosis in human MDA-MB-231 cells assessed as late apoptotic cells at 320 nM incubated for 12 hrs by annexin V-FITC/PI based flow cytometric analysis (reference value: 0.7%); format: functional; outline: as §2
MDA-MB-231 [11] = experiment: Induction of apoptosis in human MDA-MB-231 cells assessed as viable cells at 640 nM incubated for 12 hrs by annexin V-FITC/PI based flow cytometric analysis (reference value: 98.1%); format: functional; settings: read-out: Activity; outline: as §2
MDA-MB-231 [12] = experiment: Induction of apoptosis in human MDA-MB-231 cells assessed as increase in cleaved caspase-3 expression after 12 hrs by Western blotting analysis; format: functional, cell-based; settings: dose 160-640 nM
Outline: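 MDA-MB-231 cells exposed to graded concentrations or 0.1% DMSO; the methods state 24 h, the legend 12 h. Lysed in RIPA, 80 µg protein per lane on SDS-PAGE and transferred to PVDF. Probed overnight at 4°C for caspase-3, cleaved caspase-3, caspase-9 and cleaved caspase-9, with GAPDH as loading control. HRP secondaries, ECL detection, densitometry. n = 4.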

[13] = Toxicity in BALB/c nude mouse xenografted with human MDA-MB-231 cells assessed as heart tissue damage at 25 to 50 mg/kg, ip administered every 3 days for 4 weeks; format: organism-based; settings: in vivo, 672 h, dose 25-50 mg/kg
Outline: (§3)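 Xenograft-bearing nude mice (MDA-MB-231, s.c. right flank, treated from about 100 mm³) received 25 or 50 mg/kg i.p. every three days for four weeks. At the end mice were euthanized, and visceral organs were fixed in 4% paraformaldehyde for histopathology.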

[14] = Toxicity in BALB/c nude mouse xenografted with human MDA-MB-231 cells assessed as liver tissue damage at 25 to 50 mg/kg, ip administered every 3 days for 4 weeks; format: organism-based; settings: in vivo, 672 h, dose 25-50 mg/kg; outline: as §3
[15] = biological target: T2, Glutaminase kidney isoform, mitochondrial (Homo sapiens); experiment: Potency index, ratio of WA IC50 to compound IC50 for inhibition of human GLS1; outline: as §1

In the case of `CC(=O)O[C@H]1C=C([C@H](C)[C@H]2CC(C)=C(C)C(=O)O2)[C@@]2(C)CC[C@H]3[C@@H](C[C@H]4O[C@]45[C@@H](OC(=O)CCCC(=O)Nc4ccc(N6CCOCC6)c(F)c4)C=CC(=O)[C@]35C)[C@@]12O`, the Activity (MDA-MB-231 [1]) is reported as “Dose-Dependent Effect”, the IC50 (MDA-MB-231 [1]; MDA-MB-231, 24 h) is reported as 320 nM and the IC50 [2] is reported as 1080 nM. For the same molecule, the inhibition [3] was 87.2%, the inhibition (MDA-MB-231 [4]) was “Active” and the viability at 0.16 µM (MDA-MB-231 [5]) was 96.3%. The Activity (MDA-MB-231 [6]) was 2.6%, the Activity (MDA-MB-231 [7]) was 1% and the viability at 0.32 µM (MDA-MB-231 [8]) was 80.3%. The Activity (MDA-MB-231 [9]) was 16.7%, the Activity (MDA-MB-231 [10]) was 2.9% and the viability at 0.64 µM (MDA-MB-231 [11]) was 59.7%. The Activity (MDA-MB-231 [12]) was “Dose-Dependent Effect”, the Activity [13] was “Non-Toxic” and the Activity [14] was “Non-Toxic”. The Ratio IC50 [15] was 20.

Source: ChEMBL document CHEMBL4811218, “Discovery and optimization of withangulatin A derivatives as novel glutaminase 1 inhibitors for the treatment of triple-negative breast cancer” (Eur J Med Chem, 2021)
